A short description of data set [1]: ST_JUDE: Cytotoxicity using luciferase to measure ATP as an indicator of the viability of human foreskin fibroblast cells (BJ). Format: toxicity, cell-based.
The nature of data set [2]: ST_JUDE: Cytotoxicity using luciferase to measure ATP as an indicator of the viability of human epithelial hepatocellular carcinoma cells (HepG2). Format: toxicity, cell-based.
In data set [3] the test system is Toxoplasma gondii. As to the kind of experiment: ST_JUDE: Growth inhibition of to Toxoplasma gondii, in human U-2OS cells, as measured by luciferase. The following applies: RH, U2OS. Type of data set: functional, organism-based. An outline of the steps: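 T. gondii parasites engineered to express luciferase; drug sensitivity read by luminescence.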
Data set [4] deals with Plasmodium falciparum. As to the kind of experiment: ST_JUDE: Plasmodium falciparum 3D7 EC50 (uM) as measured by SYBR green dye. Format: functional, organism-based.
For data set [5], the system named is Plasmodium falciparum. As to the kind of experiment: ST_JUDE: Cytotoxicity against Plasmodium falciparum V1/S. Type of data set: functional, organism-based.
Data set [6] concerns Plasmodium falciparum. Briefly: ST_JUDE: Cytotoxicity against Plasmodium falciparum D10 transfected with yeast DHOD. Format: functional, organism-based.
The subject of data set [7] is Plasmodium falciparum. Briefly: ST_JUDE: Cytotoxicity against Plasmodium falciparum SB-A6. Format: functional, organism-based.
Data set [8] is described as follows: ST_JUDE: Cytotoxicity using luciferase to measure ATP as an indicator of the viability of human epithelial embryonic kidney cells (HEK293). Format: toxicity, cell-based.
Data set [9] has as its system Leishmania major. Briefly: ST_JUDE: Cytotoxicity using Alamar Blue to measure viability of Leishmania major. Type of data set: functional, organism-based. The essentials:
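L. major promastigotes; drug susceptibility read with Alamar Blue.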
(In general: Alamar Blue is a resazurin reagent that responds to reducing activity.)

Data set [10] relates to Plasmodium falciparum. As to the kind of experiment: ST_JUDE: Cytotoxicity against Plasmodium falciparum 3D7. Format: functional, organism-based. The essentials:
(§1)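 Asexual P. falciparum grown in human erythrocytes, exposed to compounds for 72 h, and growth read as the DNA quantity in treated versus control cultures. Dose-response run at 12 concentrations from 10 μM to 5 nM.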

For data set [11], the system named is Trypanosoma brucei. As to the kind of experiment: ST_JUDE: Cytotoxicity using luciferase to measure ATP as an indicator of the viability of Trypanosoma brucei. Type of data set: functional, organism-based.
The subject of data set [12] is Plasmodium falciparum. As to the kind of experiment: ST_JUDE: Cytotoxicity against Plasmodium falciparum W2. Format: functional, organism-based.
In data set [13] the test system is Plasmodium falciparum. Briefly: ST_JUDE: Plasmodium falciparum K1 EC50 (uM) as measured by SYBR green dye. Format: functional, organism-based.
Data set [14] concerns Plasmodium falciparum. As to the kind of experiment: ST_JUDE: Cytotoxicity against Plasmodium falciparum Dd2. Format: functional, organism-based.
For data set [15], the system named is Plasmodium falciparum. As to the kind of experiment: ST_JUDE: Cytotoxicity against Plasmodium falciparum K1. Type of data set: functional, organism-based. An outline of the steps:
as §1

The nature of data set [16]: ST_JUDE: Cytotoxicity using luciferase to measure ATP as an indicator of the viability of human Burkitt''s lymphoma lymphoblast cells (Raji). Format: toxicity, cell-based.

Bounds are passed on as bounds.

On to `CCOc1cc(C2CC(=O)NC3=C2C(=O)CC(c2ccc(OC)cc2)C3)cc(Cl)c1O` (stereo unspecified), for which the EC50 is over 44400 nM in data set [1]; over 44400 nM in data set [2]; over 24300 nM in data set [3]; 525 nM in data set [4]; 1180 nM in data set [5]; 1160 nM in [6]. Further, the concentration giving a half-maximal response (EC50) in data set [7] was 1230 nM; in data set [8] it was over 44400 nM; in [9] it was over 19000 nM; in [10] it was 976 nM; in data set [11], over 42600 nM; in [12], 637 nM. Also, the EC50 in data set [13] is 840 nM; in data set [14], 1310 nM; in data set [15], 1040 nM; in data set [16], over 44400 nM.
Turning to `Oc1ccc(Br)cc1CN1CCN(Cc2ccccc2)CC1`, the EC50 in [1] is over 27100 nM; in [2], over 27100 nM; in [3], over 14900 nM; in [4] it was 867 nM; in [5], 582 nM; in [6], 1750 nM. The EC50 in data set [7] is 2050 nM; in data set [8] it was over 27100 nM; in data set [9], over 11600 nM; in [10], 1230 nM; in data set [11], over 26000 nM; in data set [12], 848 nM. Further, the concentration giving a half-maximal response (EC50) is 419 nM in data set [13], 776 nM in data set [14], 401 nM in data set [15] and over 27100 nM in data set [16].
Take `Cc1ccc2c(c1)C=C/C(=C\c1sc3ccccc3[n+]1C)N2C`: the concentration giving a half-maximal response (EC50) in [1] was 7950 nM; in [2], 2250 nM; in data set [3], 3950 nM; in data set [4], 184 nM; in data set [5], 147 nM; in data set [6], 192 nM. In addition, the EC50 in data set [7] was 322 nM; in [8], 6530 nM; in data set [9], 1.2 nM; in [10] it was 144 nM; in data set [11] it was 175 nM; in data set [12], 15.4 nM. For the same compound, the concentration giving a half-maximal response (EC50) in data set [13] came to 85.7 nM; in data set [14], 204 nM; in [15], 152 nM; in data set [16], 740 nM.
On to `CCOc1ccc(Nc2cc(C)c3ccc(O)cc3n2)cc1`, for which the EC50 is over 51700 nM in data set [1]; 30400 nM in [2]; over 28300 nM in data set [3]; 483 nM in data set [4]; 195 nM in [5]; 504 nM in data set [6]. Further, the EC50 in data set [7] was 460 nM; in data set [8], over 51700 nM; in [9], over 22100 nM; in data set [10], 714 nM; in data set [11] it was 21700 nM; in [12], 233 nM. Moreover, the concentration giving a half-maximal response (EC50) in [13] stood at 153 nM; in data set [14], 629 nM; in [15], 158 nM; in data set [16], 34400 nM.
Consider `Cc1ccc2c(c1)N(C)/C(=C/c1cccc[n+]1C)S2`, for which the EC50 is over 23000 nM in data set [1]; over 23000 nM in data set [2]; over 12600 nM in data set [3]; 247 nM in [4]; 566 nM in data set [5]; 859 nM in data set [6]. For the same compound, the EC50 in data set [7] is 1030 nM; in data set [8] it was over 23000 nM; in [9], 10.7 nM; in data set [10], 588 nM; in data set [11], 1050 nM; in data set [12] it was 1110 nM. Further, the EC50 in [13] worked out at 179 nM; in [14], 646 nM; in data set [15], 675 nM; in data set [16], 2180 nM.
For the compound `CCOc1ccc(N(C(C)=O)C2=C(N(C)C)C(=O)c3ccccc3C2=O)cc1`, the EC50 in data set [1] is 11200 nM; in [2], 4820 nM; in data set [3], 10600 nM; in [4], 5.5 nM; in [5], 5.5 nM; in [6], 1 nM. Moreover, the EC50 in data set [7] was 1 nM; in data set [8] it was over 30200 nM; in data set [9] it was over 12900 nM; in data set [10], 2.7 nM; in data set [11] it was 1240 nM; in [12], 8.5 nM. The EC50 in [13] stood at 7.5 nM; in data set [14], 6.3 nM; in data set [15], 3.5 nM; in [16] it was 354 nM.
As to `O=C1C(Nc2ccc(Br)cc2)=C(n2nnc3ccccc32)C(=O)c2ccccc21`, the EC50 in [1] was over 24800 nM; in [2] it was over 24800 nM; in data set [3], over 13600 nM; in [4], 28.2 nM; in data set [5], 32.6 nM; in data set [6], 59.3 nM. Further, the 50% effective concentration (EC50) is 80.1 nM in [7]; over 24800 nM in [8]; over 10600 nM in data set [9]; 60.2 nM in [10]; 1310 nM in data set [11]; over 6370 nM in data set [12]. The EC50 in data set [13] was 21.6 nM; in data set [14] it was 590 nM; in [15] it was 24.5 nM; in data set [16], over 24800 nM.
As to `C[n+]1ccccc1/C=C/c1ccc([N+](=O)[O-])cc1`, the EC50 in data set [1] is over 33800 nM; in data set [2], over 33800 nM; in [3], over 18500 nM; in data set [4], 1410 nM; in data set [5] it was 858 nM; in data set [6], 899 nM. For the same compound, the EC50 in data set [7] was 1080 nM; in data set [8], over 33800 nM; in data set [9], over 14500 nM; in data set [10], 804 nM; in [11] it was over 32400 nM; in [12], 4230 nM. The EC50 in data set [13] is 1420 nM; in data set [14], 1040 nM; in data set [15], 745 nM; in [16] it was over 33800 nM.
Regarding `CC(C)c1ccccc1Oc1c(C(F)(F)F)oc2c(CN3CCN(C)CC3)c(O)ccc2c1=O`, the EC50 was over 21000 nM in [1]; over 21000 nM in data set [2]; over 11500 nM in data set [3]; 720 nM in data set [4]; 178 nM in data set [5]; 231 nM in data set [6]. The EC50 in data set [7] was 334 nM; in data set [8] it was over 21000 nM; in data set [9], 326 nM; in data set [10] it was 184 nM; in [11] it was over 20100 nM; in data set [12], 252 nM. The EC50 in [13] was 224 nM; in data set [14], 1810 nM; in data set [15], 158 nM; in [16] it was over 21000 nM.
For the compound `CC(C)c1ccc(CNCC(O)c2ccccc2)cc1` (stereo unspecified), the EC50 was over 52900 nM in [1]; over 52900 nM in data set [2]; over 29000 nM in data set [3]; 1350 nM in [4]; 1150 nM in [5]; 4100 nM in [6]. For the same compound, the EC50 in data set [7] was 4300 nM; in data set [8], 34500 nM; in data set [9], over 22600 nM; in data set [10] it was 2400 nM; in data set [11], 14400 nM; in [12], 1680 nM. Also, the EC50 in [13] is 439 nM; in data set [14], 2250 nM; in data set [15], 992 nM; in [16], 23200 nM.
With `C=CC[n+]1c(C=C2C=CN(CC)C=C2)sc2ccccc21`, the EC50 in data set [1] was over 28200 nM; in data set [2], over 28200 nM; in [3] it was over 15500 nM; in [4], 425 nM; in data set [5], 1270 nM; in data set [6], 1290 nM. The EC50 was 1310 nM in data set [7]; over 28200 nM in data set [8]; 20.8 nM in [9]; 1000 nM in data set [10]; 1510 nM in data set [11]; over 7250 nM in data set [12]. Moreover, the EC50 is 305 nM in data set [13], 696 nM in [14], over 7250 nM in data set [15] and 1240 nM in data set [16].

What is called EC50 is the concentration needed to bring the measured effect to its halfway point.

(Values after ChEMBL document CHEMBL1154198, “Chemical genetics of Plasmodium falciparum” (Nature, 2010).)
